Measured values collected from several papers.
Matrix: plasma

| SMILES | test system | setting | AUC(0-t) |
| --- | --- | --- | --- |
| CCNCCCNC/C=C\CNCCCNCC | human | intravenous, 50 mg, patients, infusion | 79.8 ng·h/mL |
| COc1ccc(-n2nc(C(N)=O)c3c2C(=O)N(c2ccc(N4CCCCC4=O)cc2)CC3)cc1 | male human | oral, 2.5 mg, single dose | 430 ng·h/mL |
| COc1cc(N2CCC(N3CCN(C)CC3)CC2)ccc1Nc1ncnc(Nc2ccccc2S(=O)(=O)C(C)C)n1 | human | oral, 50 mg, multiple doses, patients | 4640 ng·h/mL |
| CC(C)n1cc(C#N)c2cc(-n3cc(C(=O)O)cn3)ccc21 | human | oral, 25 mg, single dose, fasted, healthy volunteers | 5010 ng·h/mL |
| COc1ccc(-n2nc(C(N)=O)c3c2C(=O)N(c2ccc(N4CCCCC4=O)cc2)CC3)cc1 | human | oral, 10 mg, single dose, healthy volunteers | 2480 ng·h/mL |
| C#Cc1cccc(Nc2ncnc3cc(OCCOC)c(OCCOC)cc23)c1 | human | oral, 100 mg, patients | 21.9 µM·h |
| FC(F)(F)c1ccc(CNc2ccc(Cc3c[nH]c4ncc(Cl)cc34)cn2)cn1 | human | oral, 800 mg, multiple doses, patients | 22300 ng·h/mL |
| CO[C@H]1CC[C@H](N2C(=O)CNc3ncc(-c4ccc(C(C)(C)O)nc4)nc32)CC1 | human | oral, 7.5 mg, patients | 319 ng·h/mL |
| C[C@@H](Nc1cc(F)cc(F)c1)c1cc(C(=O)N(C)C)cc2c(=O)cc(N3CCOCC3)oc12 | human | oral, 30 mg, single dose, patients | 599 ng·h/mL |
| NS(=O)(=O)c1ccc(NC(=O)Nc2ccc(F)cc2)cc1 | human | oral, 2000 mg, multiple doses, once daily | 180000 ng·h/mL |
| Oc1cc(O)c2c(c1)O[C@@H](c1ccc(O)c(O)c1)[C@@H](O)C2 | human | oral, 10 mg, single dose | 4.6 ng·h/mL |
| Nc1cc(C(F)(F)F)c(-c2cc(N3CCOCC3)nc(N3CCOCC3)n2)cn1 | human | oral, 25 mg/day, patients | 2060 ng·h/mL |
| COc1cc2c(cc1OC)CN(CCc1ccc(NC(=O)c3cc(OC)c(OC)cc3NC(=O)c3cnc4ccccc4c3)cc1)CC2 | human | intravenous, 2 mg/kg, patients | 11.9 µM·h |
| CCO[C@H]1CCN(Cc2c(OC)cc(C)c3[nH]ccc23)[C@H](c2ccc(C(=O)O)cc2)C1 | human | oral, 50 mg, multiple doses, twice daily, patients | 8570 ng·h/mL |
| CC(C)c1nc(N(C)S(C)(=O)=O)nc(-c2ccc(F)cc2)c1/C=C/[C@@H](O)C[C@@H](O)CC(=O)O | human | oral, 20 mg | 48.6 ng·h/mL |
| C[C@@]1(c2cc(NC(=O)c3ccc(C#N)cn3)ccc2F)C=CSC(N)=N1 | human | oral, 150 mg, single dose | 14300 ng·h/mL |
| COCCOc1cnc2ccn([C@H](C)c3nnc4c(F)cc(-c5cnn(C)c5)cn34)c(=O)c2c1 | human | oral, 200 mg, multiple doses, once daily, patients | 36900 ng·h/mL |
| COc1ccc([C@@H]2CN(C(=O)[C@@H](O)CO)C[C@@]2(C)[C@@H](C)O)cc1OC1CN(c2ccc(C)cn2)C1 | human | oral, 0.5 mg, single dose, healthy volunteers | 188 ng·h/mL |
| CCCCC1=NC2(CCCC2)C(=O)N1Cc1ccc(-c2ccccc2S(=O)(=O)Nc2noc(C)c2C)c(COCC)c1 | human | oral, 200 mg, single dose, fed, healthy volunteers, tablet | 50500 ng·h/mL |
| Cc1nc(NC(=O)N2CCC[C@H]2C(N)=O)sc1-c1ccnc(C(C)(C)C(F)(F)F)c1 | human | oral, 350 mg, patients | 27600 ng·h/mL |
| OC[C@H]1O[C@@H](c2ccc(Cl)c(Cc3ccc(O[C@H]4CCOC4)cc3)c2)[C@H](O)[C@@H](O)[C@@H]1O | human | oral, 100 mg, single dose | 20 µM·h |
| O=C(/C=C/c1cccc(S(=O)(=O)Nc2ccccc2)c1)NO | human | intravenous, 1800 mg/m², patients | 54700 ng·h/mL |
| CC(C)(O)c1ccccc1-c1ccc2[nH]c(/C=C/c3ccc(C(F)(F)F)cc3)nc2c1 | male human | oral, 5 mg, single dose, fasted | 350 ng·h/mL |
| CO[C@@H]1[C@H](OC(=O)N2CC(CCN3CCOCC3)C2)CC[C@]2(CO2)[C@H]1[C@@]1(C)O[C@@H]1CC=C(C)C | human | subcutaneous, 0.6 mg, single dose, healthy volunteers | 1.21 ng·h/mL |
| C[C@@H](Oc1ccc(S(C)(=O)=O)cc1C(=O)N1C[C@@H]2C[C@]2(c2cc(C(F)(F)F)on2)C1)C(F)(F)F | human | oral, 25 mg, fasted, tablet | 8.7 µM·h |
| COc1cc2c(Nc3ccc(Br)cc3F)ncnc2cc1OCC1CCN(C)CC1 | human | oral, 65 mg/m², multiple doses, patients | 18900 ng·h/mL |
| O=C(O)C[C@H](O)C[C@H](O)/C=C/c1c(C2CC2)nc2ccccc2c1-c1ccc(F)cc1 | human | oral, 2 mg, single dose, fed, healthy volunteers, tablet | 292 ng·h/mL |
